Measurements as given in ChEMBL document CHEMBL2021842, “COMPARE analysis of the toxicity of an iminoquinone derivative of the imidazo[5,4-f]benzimidazoles with NAD(P)H:quinone oxidoreductase 1 (NQO1) activity and computational docking of quinones as NQO1 substrates” (Bioorg Med Chem, 2012).

Experiments:
HeLa = assay: Cytotoxicity against human HeLa cells assessed as reduction in mean cell viability after 72 hrs by MTT assay; assay type: functional, cell-based
Summary of the method: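 HeLa-CCL-2 cells in DMEM with 10% heat-inactivated FBS, 2 mM L-glutamine and nonessential amino acids. Plated at 1000 cells/well with 24 h adherence. Treated in ethanol (1% final) for 72 h at 37 °C under 5% CO₂, with ethanol controls. Absorbance of DMSO-dissolved formazan at 550 nm, 690 nm reference. IC₅₀ by nonlinear regression of percent viability.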

[1] = Growth inhibition of human […] cells assessed as cell growth at 10 uM relative to untreated control; assay type: functional; details: read-out: Activity
Summary of the method: (§1)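 First stage of the NCI DTP 60 human tumour cell-line screen. Cells were exposed to a single dose of 10 µM. Output is reported as growth % relative to control.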

HOP-62 [2] = assay: Growth inhibition of human HOP62 cells assessed as cell growth at 10 uM relative to untreated control; assay type: functional; details: read-out: Activity
Summary of the method: (§2)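 NCI DTP 60-cell-line screen, first stage: a single 10 µM dose of compound given to the human tumour panel. Result reported as percent growth relative to control, on a mean growth graph.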

NCI-H226 = assay: Growth inhibition of human NCI-H226 cells assessed as cell growth at 10 uM relative to untreated control; assay type: functional; details: read-out: Activity; summary of the method: as §1
NCI-H23 = assay: Growth inhibition of human NCI-H23 cells assessed as cell growth at 10 uM relative to untreated control; assay type: functional; details: read-out: Activity; summary of the method: as §1
COLO 205 [3] = assay: Growth inhibition of human COLO205 cells assessed as cell growth at 10 uM relative to untreated control; assay type: functional; details: read-out: Activity; summary of the method: as §2
HCT-116 [4] = assay: Growth inhibition of human HCT116 cells assessed as cell growth at 10 uM relative to untreated control; assay type: functional; details: read-out: Activity; summary of the method: as §2
KM12 [5] = assay: Growth inhibition of human KM12 cells assessed as cell growth at 10 uM relative to untreated control; assay type: functional; details: read-out: Activity; summary of the method: as §2
SW-620 = assay: Growth inhibition of human SW620 cells assessed as cell growth at 10 uM relative to untreated control; assay type: functional; details: read-out: Activity
Summary of the method: (§3)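 This is the first stage of the NCI DTP 60-human-tumour-cell-line screen, covering nine tissue types. Cells receive a single dose of the test compound, and the output is reported as mean growth %.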

SNB-75 = assay: Growth inhibition of human SNB75 cells assessed as cell growth at 10 uM relative to untreated control; assay type: functional; details: read-out: Activity; summary of the method: as §3
U-251 = assay: Growth inhibition of human U251 cells assessed as cell growth at 10 uM relative to untreated control; assay type: functional; details: read-out: Activity; summary of the method: as §3
UACC-257 [6] = assay: Growth inhibition of human UACC257 cells assessed as cell growth at 10 uM relative to untreated control; assay type: functional; details: read-out: Activity; summary of the method: as §3
OVCAR-4 [7] = assay: Growth inhibition of human OVCAR4 cells assessed as cell growth at 10 uM relative to untreated control; assay type: functional; details: read-out: Activity; summary of the method: as §1
OVCAR-5 [8] = assay: Growth inhibition of human OVCAR5 cells assessed as cell growth at 10 uM relative to untreated control; assay type: functional; details: read-out: Activity; summary of the method: as §1
OVCAR-8 [9] = assay: Growth inhibition of human OVCAR8 cells assessed as cell growth at 10 uM relative to untreated control; assay type: functional; details: read-out: Activity; summary of the method: as §1
SK-OV-3 = assay: Growth inhibition of human SKOV3 cells assessed as cell growth at 10 uM relative to untreated control; assay type: functional; details: read-out: Activity; summary of the method: as §1
SN12C = assay: Growth inhibition of human SN12C cells assessed as cell growth at 10 uM relative to untreated control; assay type: functional; details: read-out: Activity; summary of the method: as §3
UO-31 [10] = assay: Growth inhibition of human UO31 cells assessed as cell growth at 10 uM relative to untreated control; assay type: functional; details: read-out: Activity; summary of the method: as §3
DU-145 = assay: Growth inhibition of human DU145 cells assessed as cell growth at 10 uM relative to untreated control; assay type: functional; details: read-out: Activity; summary of the method: as §2
[11] = Growth inhibition of human Hs 578T cells assessed as cell growth at 10 uM relative to untreated control; assay type: functional; details: read-out: Activity; summary of the method: as §2
MDA-MB-435 = assay: Growth inhibition of human MDA-MB-435 cells assessed as cell growth at 10 uM relative to untreated control; assay type: functional; details: read-out: Activity; summary of the method: as §1
BT-549 = assay: Growth inhibition of human BT549 cells assessed as cell growth at 10 uM relative to untreated control; assay type: functional; details: read-out: Activity; summary of the method: as §2
HL-60(TB) = assay: Growth inhibition of human HL-60(TB) cells; assay type: functional
Summary of the method: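 NCI DTP NCI-60 screen, second stage: five-dose testing across 60 human tumour cell lines from nine tissue types. GI50 is the concentration that inhibits cell growth by 50%, obtained for each cell line.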

K562 = assay: Growth inhibition of human K562 cells; assay type: functional
Summary of the method: (§4)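 NCI DTP 60-cell-line screen, second stage: five-dose testing across the human tumour panel. GI₅₀ taken as the concentration needed to inhibit cell growth by 50% in each cell line.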

MOLT-4 = assay: Growth inhibition of human MOLT4 cells; assay type: functional
Summary of the method: (§5)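 Part of the NCI DTP 60-cell-line panel. After the single-dose stage, cells were tested at five doses. Read-out is the GI50, the concentration giving 50% inhibition of cell growth, derived for each cell line.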

HOP-62 [12] = assay: Growth inhibition of human HOP62 cells; assay type: functional; summary of the method: as §4
HOP-92 = assay: Growth inhibition of human HOP92 cells; assay type: functional; summary of the method: as §4
NCI-H322M = assay: Growth inhibition of human NCI-H322M cells; assay type: functional; summary of the method: as §5
NCI-H522 = assay: Growth inhibition of human NCI-H522 cells; assay type: functional; summary of the method: as §5
COLO 205 [13] = assay: Growth inhibition of human COLO205 cells; assay type: functional; summary of the method: as §4
HCT-116 [14] = assay: Growth inhibition of human HCT116 cells; assay type: functional; summary of the method: as §4
KM12 [15] = assay: Growth inhibition of human KM12 cells; assay type: functional; summary of the method: as §4
SNB-19 = assay: Growth inhibition of human SNB19 cells; assay type: functional
Summary of the method: (§6)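 This is the second, five-dose stage of the NCI DTP 60-cell-line screen. GI50 is the concentration that inhibits cell growth by 50%, derived for each cell line.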

M14 = assay: Growth inhibition of human M14 cells; assay type: functional; summary of the method: as §4
SK-MEL-2 = assay: Growth inhibition of human SK-MEL-2 cells; assay type: functional; summary of the method: as §5
SK-MEL-28 = assay: Growth inhibition of human SK-MEL-28 cells; assay type: functional; summary of the method: as §5
SK-MEL-5 = assay: Growth inhibition of human SK-MEL-5 cells; assay type: functional; summary of the method: as §5
UACC-257 [16] = assay: Growth inhibition of human UACC257 cells; assay type: functional; summary of the method: as §6
UACC-62 = assay: Growth inhibition of human UACC62 cells; assay type: functional; summary of the method: as §6
OVCAR-4 [17] = assay: Growth inhibition of human OVCAR4 cells; assay type: functional; summary of the method: as §5
OVCAR-5 [18] = assay: Growth inhibition of human OVCAR5 cells; assay type: functional; summary of the method: as §5
OVCAR-8 [19] = assay: Growth inhibition of human OVCAR8 cells; assay type: functional; summary of the method: as §5
ACHN = assay: Growth inhibition of human ACHN cells; assay type: functional; summary of the method: as §4
CAKI-1 = assay: Growth inhibition of human Caki1 cells; assay type: functional; summary of the method: as §4
RXF 393 = assay: Growth inhibition of human RXF393 cells; assay type: functional; summary of the method: as §5
UO-31 [20] = assay: Growth inhibition of human UO31 cells; assay type: functional; summary of the method: as §6
PC-3 = assay: Growth inhibition of human PC3 cells; assay type: functional; summary of the method: as §5
MCF7 = assay: Growth inhibition of human MCF7 cells; assay type: functional; summary of the method: as §5
[21] = Growth inhibition of human Hs 578T cells; assay type: functional; summary of the method: as §4
MDA-MB-468 [22] = assay: Growth inhibition of human MDA-MB-468 cells assessed as cell growth at 10 uM relative to untreated control; assay type: functional; details: read-out: Activity; summary of the method: as §1
MDA-MB-468 [23] = assay: Growth inhibition of human MDA-MB-468 cells; assay type: functional; summary of the method: as §5

Work on N=C1c2nc3n(c2C(=O)c2nc4n(c21)CCCC4)CCCC3 yielded an IC50 (HeLa) of 1.55 µM, a growth at 10 µM [1] of 82.2% and a growth at 10 µM (HOP-62 [2]) of 52.3%. It also gave a growth at 10 µM (NCI-H226) of 57.1%, a growth at 10 µM (NCI-H23) of -70.4% and a growth at 10 µM (COLO 205 [3]) of -88.6%. It also gave a growth at 10 µM (HCT-116 [4]) of 65.8%, a growth at 10 µM (KM12 [5]) of 66.7% and a growth at 10 µM (SW-620) of 23.7%. For the same molecule, the growth at 10 µM (SNB-75) was -97%, the growth at 10 µM (U-251) was 50.6% and the growth at 10 µM (UACC-257 [6]) was -6.6%. The growth at 10 µM (OVCAR-4 [7]) was 96.2%, the growth at 10 µM (OVCAR-5 [8]) was -57.8% and the growth at 10 µM (OVCAR-8 [9]) was 91.5%. It also gave a growth at 10 µM (SK-OV-3) of 95%, a growth at 10 µM (SN12C) of -86.1% and a growth at 10 µM (UO-31 [10]) of 46.9%. For the same molecule, the growth at 10 µM (DU-145) was -93.9%, the growth at 10 µM [11] was -28.6% and the growth at 10 µM (MDA-MB-435) was -82.5%. The growth at 10 µM (BT-549) was -37.2%, the GI50 (HL-60(TB)) was 23.4 µM and the GI50 (K562) was 20.4 µM. For the same molecule, the GI50 (MOLT-4) was 38.9 µM, the GI50 (HOP-62 [12]) was 2.45 µM and the GI50 (HOP-92) was 43.7 µM. For the same molecule, the GI50 (NCI-H322M) was 1.7 µM, the GI50 (NCI-H522) was 4.57 µM and the GI50 (COLO 205 [13]) was 1.86 µM. The GI50 (HCT-116 [14]) was 19.5 µM, the GI50 (KM12 [15]) was 13.2 µM and the GI50 (SNB-19) was 2.57 µM. For the same molecule, the GI50 (M14) was 1.78 µM, the GI50 (SK-MEL-2) was 38 µM and the GI50 (SK-MEL-28) was 2.09 µM. It also gave a GI50 (SK-MEL-5) of 1.2 µM, a GI50 (UACC-257 [16]) of 1.95 µM and a GI50 (UACC-62) of 1.74 µM. It also gave a GI50 (OVCAR-4 [17]) of 34.7 µM, a GI50 (OVCAR-5 [18]) of 2.63 µM and a GI50 (OVCAR-8 [19]) of 31.6 µM. It also gave a GI50 (ACHN) of 30.9 µM, a GI50 (CAKI-1) of 15.5 µM and a GI50 (RXF 393) of 16.6 µM. For the same molecule, the GI50 (UO-31 [20]) was 2.34 µM, the GI50 (PC-3) was 100 µM and the GI50 (MCF7) was 1.86 µM. For the same molecule, the GI50 [21] was 2.19 µM, the growth at 10 µM (MDA-MB-468 [22]) was 68.1% and the GI50 (MDA-MB-468 [23]) was 14.8 µM.
Work on O=C1c2nc3n(c2C(=O)c2nc4n(c21)CCCC4)CCCC3 yielded an IC50 (HeLa) of 1.67 µM, a growth at 10 µM [1] of 97.6% and a growth at 10 µM (HOP-62 [2]) of 112%. The growth at 10 µM (NCI-H226) was 111%, the growth at 10 µM (NCI-H23) was 100% and the growth at 10 µM (COLO 205 [3]) was 116%. For the same molecule, the growth at 10 µM (HCT-116 [4]) was 96.8%, the growth at 10 µM (KM12 [5]) was 92.1% and the growth at 10 µM (SW-620) was 104%. The growth at 10 µM (SNB-75) was 97%, the growth at 10 µM (U-251) was 97.5% and the growth at 10 µM (UACC-257 [6]) was 96.9%. For the same molecule, the growth at 10 µM (OVCAR-4 [7]) was 100%, the growth at 10 µM (OVCAR-5 [8]) was 110% and the growth at 10 µM (OVCAR-8 [9]) was 103%. It also gave a growth at 10 µM (SK-OV-3) of 102%, a growth at 10 µM (SN12C) of 99.6% and a growth at 10 µM (UO-31 [10]) of 90.9%. It also gave a growth at 10 µM (DU-145) of 101%, a growth at 10 µM [11] of 102% and a growth at 10 µM (MDA-MB-435) of 105%. It also gave a growth at 10 µM (MDA-MB-468 [22]) of 95.6%.
